“And” between values parts separate entries of the source, which are not always exact repeats. Equal values may be shown once. Marks after values point to notes of the source that are not given here.
Key:
[1] = type: in vivo, lambs; conditions: for AUC: area under the concentration vs time curve extrapolated to infinity / Cmax: peak plasma concentration / Tmax: time to peak plasma concentration / t 1/2 el: elimination half-life: mean ± SD, n = 6
In short: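 Six infected lambs per group got test compound intraruminally at 0.2 mg/kg. Heparinized jugular blood was taken before and at 0, 3, 6, 9 h and 1–13 days, spun at 2000g for 20 min, and plasma assayed by fluorescence HPLC. Non-compartmental analysis: Cmax observed; AUC by trapezoidal rule extrapolated to infinity; t½ = ln2/λz; MRT from AUMC/AUC. Mean ± SD; ANOVA or Kruskal–Wallis.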

[2] = Drug concentrations in GI contents and mucosal tissues; type: in vivo, lambs; conditions: for Drug concentration, abomasal mucosa / Drug concentration, intestinal mucosa: IR 0.2 mg/kg, lambs
In short: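 After intraruminal 0.2 mg/kg test compound, four infected lambs per time point were killed at 0.5, 1 and 2 days. Abomasal and cranial jejunum contents and mucosal tissue were sampled, stored at −20 °C and assayed by validated fluorescence HPLC (C18, 30 °C, ex 365/em 475 nm). Values are in ng/g, mean ± SD, n = 4.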

[3] = system: resistant Haemonchus contortus; type: in vivo; conditions: for Total mass of H. contortus specimens recovered: day 1 and 2 post-treatment, IR 0.2 mg/kg
In short: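 Infected lambs got test compound intraruminally at 0.2 mg/kg, four killed at 0.5, 1 and 2 days. The total H. contortus mass from abomasal contents was washed in 4 °C saline, blotted, weighed and frozen at −20 °C. Drug was measured by fluorescence HPLC (C18, 0.2% acetic acid/methanol/acetonitrile 1.6/60/38.4, 1.5 ml/min, 30 °C, ex 365/em 475 nm). n = 4.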

resistant GI nematodes = assay: Faecal egg count reduction test; type: in vivo, GI nematodes in lambs; conditions: IR 0.2 mg/kg; for FECRT: 14 days post-treatment vs untreated control; for Mean epg (range), arithmetic mean of eggs per gram of faeces: Day 14 post-treatment
In short: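 Faeces were sampled at day −1 and day 14 after a single intraruminal 0.2 mg/kg dose to naturally infected lambs. Eggs per gram were counted by modified McMaster. FECRT compared arithmetic mean epg of treated versus untreated controls at day 14, with 95% confidence limits per Coles. Counts were compared by Kruskal–Wallis.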

Haemonchus spp. = assay: Adult nematode worm counts and efficacy 14 days post-treatment; type: in vivo; conditions: abomasum, 14 days post-administration, IR 0.2 mg/kg
In short: (§1)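 Romney Marsh lambs (27.2 ± 4.48 kg), naturally infected with resistant GI nematodes and grazing lucerne/clover pasture, got a single intraruminal dose of test compound at 0.2 mg/kg. Six treated and six untreated lambs were killed by captive bolt at day 14. Abomasal, small and large intestinal contents were counted by WAAVP guidelines. Geometric mean worm burdens gave % efficacy, treated versus untreated.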

Teladorsagia spp. = assay: as above; type: in vivo; conditions: abomasum, 14 days post-administration, IR 0.2 mg/kg
In short: as §1

Trichostrongylus axei = assay: as above; type: in vivo; conditions: abomasum, 14 days post-administration, IR 0.2 mg/kg
In short: as §1

[4] = system: Trichostrongylus colubriformis; assay: as above; type: in vivo; conditions: small intestine, 14 days post-administration, IR 0.2 mg/kg
In short: as §1

Cooperia spp. = assay: as above; type: in vivo; conditions: small intestine, 14 days post-administration, IR 0.2 mg/kg
In short: as §1

Nematodirus spp. = assay: as above; type: in vivo; conditions: small intestine, 14 days post-administration, IR 0.2 mg/kg
In short: as §1

Trichuris spp. = assay: as above; type: in vivo; conditions: large intestine, 14 days post-administration, IR 0.2 mg/kg
In short: as §1

mammalian P-gp = conditions: in vitro; ref Lespine et al., 2007; cited from earlier work
[5] = sheep, plasma, other: intraruminal, 0.2 mg/kg
[6] = sheep (lambs), abomasal mucosa, other: intraruminal, 0.2 mg/kg

Molecule	Time up to which drug was detected in plasma ([1]; lambs, IR 0.2 mg/kg)	AUC: area under the concentration vs time curve extrapolated to infinity ([1]; lambs, IR 0.2 mg/kg, plasma)	Cmax: peak plasma concentration ([1]; lambs, IR 0.2 mg/kg, plasma)	Total mass of H. contortus specimens recovered [3] [g]	FECRT (resistant GI nematodes)	Mean epg (range), arithmetic mean of eggs per gram of faeces (resistant GI nematodes)	Efficacy, Haemonchus spp. (H. contortus) (Haemonchus spp.) [%]	Worm counts (geometric mean), Haemonchus spp. (Haemonchus spp.)	Efficacy, Teladorsagia spp. (Teladorsagia spp.) [%]	Worm counts (geometric mean), Teladorsagia spp. (Teladorsagia spp.)	Efficacy, Trichostrongylus axei (Trichostrongylus axei) [%]	Worm counts (geometric mean), Trichostrongylus axei (Trichostrongylus axei)	Efficacy, Trichostrongylus colubriformis [4] [%]	Worm counts (geometric mean), Trichostrongylus colubriformis [4]	Efficacy, Cooperia spp. (Cooperia spp.) [%]	Worm counts (geometric mean), Cooperia spp. (Cooperia spp.)	Efficacy, Nematodirus spp. (Nematodirus spp.) [%]	Worm counts (geometric mean), Nematodirus spp. (Nematodirus spp.)	Efficacy, Trichuris spp. (Trichuris spp.) [%]	Worm counts (geometric mean), Trichuris spp. (Trichuris spp.)	also measured
CC[C@H](C)[C@H]1O[C@]2(CC[C@@H]1C)C[C@@H]1C[C@@H](C/C=C(\C)[C@@H](O[C@H]3C[C@H](OC)[C@@H](O[C@H]4C[C@H](OC)[C@@H](O)[C@H](C)O4)[C@H](C)O3)[C@@H](C)/C=C/C=C3\CO[C@@H]4[C@H](O)C(C)=C[C@@H](C(=O)O1)[C@]34O)O2 [IVM, ivermectin]	up to 8 days post-treatment	23.6 ± 7.63^a ng d/ml	9.02 ± 1.47^b ng/ml	1.02 to 1.38	0%	4620^a (1860–12480)	20.1	1021	99.7	5	100	0	99.3	6.28	98.2	3.08	99.5	4.87	100	0	Tmax: time to peak plasma concentration ([1]; lambs, IR 0.2 mg/kg, plasma): 1.06 ± 0.52^a days; t 1/2 el: elimination half-life ([1]; lambs, IR 0.2 mg/kg, plasma): 1.15 ± 0.30^a days; Drug concentration, abomasal mucosa ([2]; 0.5 days post-treatment): 76.5 ± 9.83^a ng/g; Drug concentration, intestinal mucosa ([2]; 0.5 days post-treatment): 198 ± 55.7^a ng/g; Drug concentration, abomasal mucosa ([2]; 1 day post-treatment): 58.2 ± 8.75^a ng/g; Drug concentration, intestinal mucosa ([2]; 1 day post-treatment): 117 ± 26.8^a ng/g; Drug concentration, abomasal mucosa ([2]; 2 days post-treatment): 42.6 ± 4.53^a ng/g; Drug concentration, intestinal mucosa ([2]; 2 days post-treatment): 128 ± 51.4^a ng/g
CO/N=C1\C[C@]2(C[C@@H]3C[C@@H](C/C=C(\C)C[C@@H](C)/C=C/C=C4\CO[C@@H]5[C@H](O)C(C)=C[C@@H](C(=O)O3)[C@]45O)O2)O[C@H](/C(C)=C/C(C)C)[C@H]1C [MXD, moxidectin]	≤ 13 days post-treatment	29.5 ± 3.87^a ng d/ml	–	0.13 to 0.14	86% and 86.8%	570^b (240–960)	89.6	133	100	0	100	0	100	0	100	0	100	0	100	0	Plasma mean residence time (MRT) compared to ABM and IVM ([1]; lambs, IR 0.2 mg/kg): significant longer; Cmax [1, 5]: 11.3 ± 2.87 ng/mL; Tmax [1, 5]: 13 h; half-life [1, 5]: 113 h; Concentrations in GI contents and mucosal tissues compared to IVM and ABM ([2]; 2 days post-treatment): significantly lower; concentration at 0.5 days [2, 6]: 65.5 ± 9.74 ng/g; concentration at 1 day [2, 6]: 48.3 ± 12.7 ng/g; concentration at 2 days [2, 6]: 30.1 ± 5.8 ng/g; Drug concentrations recovered within adult H. contortus compared to ABM and IVM ([3]; day 2 post-treatment): lower; Affinity by mammalian P-gp compared to avermectin-type compounds (mammalian P-gp): lower affinity
abamectin [ABM]	up to 8 days post-treatment	34.8 ± 11.3^a ng d/ml	13.6 ± 2.64^a ng/ml	1.13 to 1.50	0%	4460^a (1200–6000)	39.7	769	100	0	100	0	100	0	100	0	99.8	2.32	100	0	Tmax: time to peak plasma concentration ([1]; lambs, IR 0.2 mg/kg, plasma): 0.90 ± 0.26^a days; t 1/2 el: elimination half-life ([1]; lambs, IR 0.2 mg/kg, plasma): 1.10 ± 0.25^a days; Drug concentration, abomasal mucosa ([2]; 0.5 days post-treatment): 76.8 ± 11.6^a ng/g; Drug concentration, intestinal mucosa ([2]; 0.5 days post-treatment): 203 ± 11.5^a ng/g; Drug concentration, abomasal mucosa ([2]; 1 day post-treatment): 78 ± 24.2^a ng/g; Drug concentration, intestinal mucosa ([2]; 1 day post-treatment): 152 ± 12.4^a ng/g; Drug concentration, abomasal mucosa ([2]; 2 days post-treatment): 64.6 ± 45.4^ab ng/g; Drug concentration, intestinal mucosa ([2]; 2 days post-treatment): 118 ± 85.9^a ng/g

Source: PMC3862411 (International Journal for Parasitology, Drugs and Drug …, 2012)
